Source: PubChem BioAssay (several laboratories)
DDE Tn6 FP inh: inhibitors of Tn6 peptide binding to human fibrin DD(E); P02675; Fibrin DD(E) TRITC-Tn6 fluorescence polarization displacement; inhibition, % at 8.3 µM; hit rate 0.21% among 370,000;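 active = inhibition above a per-campaign cutoff: mean of compounds within control limits plus 3 SD, cut at about 15% in these data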;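 note: 0% = median of all compound wells on the plate and 100% = blocking peptide control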
NRP1-CendR mod: NRP-1/CendR interaction modulation; O14786; FAM-RPARPAR peptide binding to NRP-1, fluorescence polarization; inhibition, % at 25 µM; hit rate 0.85% among 360,000; AID 602438;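 active = inhibition or corrected inhibition above about 18%, plus a signal ratio from 0.5 to 1.5, limit read from the data, passing the limit was not always enough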
DDE Tn7 FP inh: DD(E)-Tn7 binding inhibition, primary FP screen. P02675. FP displacement of FITC-Tn7 peptide from fibrin DD(E); 0% = median of compound wells per plate. inhibition, % at 8.3 µM. hit rate 0.13% among 370,000. AID 720508;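 active = inhibition above the mean of compounds falling within the control limits plus 3 SD of them, cut at about 14% in these data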;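 note: 0% = plate median of compound wells and 100% = 10 µM Aha-Tn7 peptide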
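assay system = human clot-derived fibrin DD(E) complex | quantity = Fibrin-DD(E) at 2 µM final | timing = 10 min preincubation, 3 h with tracer, room temperature | signal = fluorescence polarization | measure = percent inhibition | benchmarks = high control wells with 10 µM unlabelled Aha-Tn7 peptide (full inhibition) | replicates = singlicate testing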
PLC-beta3 inh: blocks human PLC-beta3 enzyme activity | Q01970 | Purified PLC-beta3, fluorogenic substrate, fluorescence | inhibition, % at 12.2 µM | hit rate 0.18% among 370,000; in the data active = inhibition above about 11%;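 note: 0% = median of compound wells on plate and 100% = full blocker control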
KLK7 zymogen act: activates the human kallikrein-7 zymogen; P49862; purified proKLK7, EDANS-DABCYL substrate fluorescence; 100% is mature enzyme control, 0% vehicle; activation, % at 7 µM; hit rate 0.9% among 370,000;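 active = activation above the mean of all tested compounds plus 3 SD, computed per campaign excluding outliers beyond control limits, cut at about 13% in these data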
PLCg1 inh: blocks human PLC-gamma1 enzyme activity | P19174 | purified PLC-gamma1, fluorogenic substrate, fluorescence | inhibition, % at 12.2 µM | hit rate 0.84% among 370,000 | AID 720700; in the data active = inhibition above about 9.5%
Target sequence (P19174 whole entry, looked up): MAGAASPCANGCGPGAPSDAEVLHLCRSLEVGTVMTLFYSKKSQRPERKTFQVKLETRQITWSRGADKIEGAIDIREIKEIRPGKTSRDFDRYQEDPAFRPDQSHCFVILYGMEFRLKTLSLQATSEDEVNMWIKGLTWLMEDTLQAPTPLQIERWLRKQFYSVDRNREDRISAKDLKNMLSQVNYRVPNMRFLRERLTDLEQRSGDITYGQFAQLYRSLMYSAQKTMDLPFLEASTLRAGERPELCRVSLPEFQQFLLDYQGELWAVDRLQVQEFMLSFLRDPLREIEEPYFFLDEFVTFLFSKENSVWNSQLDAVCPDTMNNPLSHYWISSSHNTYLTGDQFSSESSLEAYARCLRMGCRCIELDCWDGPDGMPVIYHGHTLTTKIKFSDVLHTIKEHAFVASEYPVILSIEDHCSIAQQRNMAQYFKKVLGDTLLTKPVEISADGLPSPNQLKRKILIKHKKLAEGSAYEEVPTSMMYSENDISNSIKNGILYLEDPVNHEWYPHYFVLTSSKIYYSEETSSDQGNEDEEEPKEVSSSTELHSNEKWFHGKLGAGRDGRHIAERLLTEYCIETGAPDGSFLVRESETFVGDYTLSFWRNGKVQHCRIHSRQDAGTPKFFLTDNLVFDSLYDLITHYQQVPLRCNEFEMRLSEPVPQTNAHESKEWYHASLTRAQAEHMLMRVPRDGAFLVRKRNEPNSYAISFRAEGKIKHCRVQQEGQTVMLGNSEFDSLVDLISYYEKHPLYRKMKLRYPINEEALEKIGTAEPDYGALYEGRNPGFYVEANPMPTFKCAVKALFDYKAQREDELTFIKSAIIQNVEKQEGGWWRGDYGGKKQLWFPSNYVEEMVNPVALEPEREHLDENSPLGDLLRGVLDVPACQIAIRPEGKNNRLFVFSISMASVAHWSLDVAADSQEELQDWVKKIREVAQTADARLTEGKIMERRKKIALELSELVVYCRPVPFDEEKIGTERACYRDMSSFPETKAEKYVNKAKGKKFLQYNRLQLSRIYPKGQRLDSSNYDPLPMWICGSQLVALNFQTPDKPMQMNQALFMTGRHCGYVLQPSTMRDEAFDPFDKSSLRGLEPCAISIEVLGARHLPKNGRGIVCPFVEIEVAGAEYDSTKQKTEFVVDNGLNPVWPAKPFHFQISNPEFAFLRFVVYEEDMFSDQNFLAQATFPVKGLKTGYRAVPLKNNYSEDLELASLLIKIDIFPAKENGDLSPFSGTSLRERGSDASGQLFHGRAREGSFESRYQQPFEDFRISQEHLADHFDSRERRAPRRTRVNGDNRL
proKLK7 act conf: proKLK7 activation, confirmation. AID 686949. purified proKLK7, EDANS-DABCYL substrate fluorescence; scaled: vehicle 0, mature enzyme 100. activation, % at 7 µM. shares compounds with KLK7 zymogen act. hit rate 68% among 3,200;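 active = activation, as change over the incubation, above the mean of all tested compounds plus 3 SD, cut at about 13% in these data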
EDANS-DABCYL int: optically interferes with EDANS-DABCYL signal, flagging KLK7 hits | shares compounds with KLK7 zymogen act | EDANS-DABCYL substrate fluorescence interference, no enzyme, 4 h; solvent 0%, active enzyme control 100% | activation, % at 7 µM | hit rate 80% among 3,200;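 active = activation above the all-compound mean plus 3 SD, ignoring values outside control-based bounds, cut at about 4.8% in these data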;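 note: value is the 4 h activation minus the activation read at time zero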
K7 EDANS ctr: optically interferes with EDANS-DABCYL fluorescence, kallikrein-7 activator counter-screen. shares compounds with KLK7 zymogen act. EDANS-DABCYL peptide fluorescence interference, no enzyme. EC50, µM. hit rate 20% among 250;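 active = compounds that raise the fluorescence signal in this interference counterscreen, with EC50 at or below 10 µM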;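 note: intact quenched peptide substrate alone read at 355 nm excitation and 520 nm emission; signal is fluorescence gain from T0 to T4 after four hours at room temperature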
An asterisk follows results filed as active; i = inactive; . = not tested or not shown. Sampled rows, rich in hits. Any-hit rate of the full collection: about 3%.

SMILES | DDE Tn6 FP inh | NRP1-CendR mod | DDE Tn7 FP inh | PLC-beta3 inh | KLK7 zymogen act | PLCg1 inh | proKLK7 act conf | EDANS-DABCYL int | others
CCC1CCc2c(sc(NC(=O)c3ccco3)c2C(N)=O)C1 (configuration not stated) | -2 | -12 | 2 | -233 | 91* | -202 | -13 | -16
COC(=O)N1Cc2ccnnc2CC1c1ccccc1-c1ccc(F)cc1 (configuration not stated) | 9 | . | -2 | 4 | 0 | 1 | . | .
COCCCNC(=O)C1CCN(S(=O)(=O)c2ccc3[nH]c(=O)oc3c2)CC1 | -3 | . | 1 | 4 | 0 | 6 | . | .
COc1ccc2nc3cc(Cl)ccc3c(Nc3ccc(O)c(CN4CCN(C)CC4)c3)c2c1 | -12 | 9 | 9 | -377 | 22* | -310 | 32* | 22* | K7 EDANS ctr=>69
Cc1ccc2nc(-c3ccc(NC(=O)CSc4nnc(-c5cc(C)[nH]n5)n4N)cc3)sc2c1 | -11 | . | -3 | -71 | 33* | -60 | -3 | -39
COc1cc(/C=N/NC(=O)c2c(C)nc3ccc(Cl)cn23)cc(OC)c1OC | 2 | -11 | -1 | -44 | 36* | -40 | 19* | 14* | K7 EDANS ctr=i
CCOC(=O)C1CCCN(C(=O)c2cccc(S(=O)(=O)N(C)c3ccc(OC)cc3)c2)C1 (configuration not stated) | 4 | -7 | -7 | -4 | 0 | 1 | . | .
CCOC(=O)c1csc(NC(=O)C2CCCN(S(=O)(=O)c3ccc([N+](=O)[O-])cc3)C2)n1 (configuration not stated) | -5 | . | 0 | 2 | 0 | -1 | . | .
CCN(CC)C(=O)Cn1cc(C(=O)C(=O)Nc2ccc3c(c2)OCO3)c2ccccc21 | 0 | -27 | -3 | -1 | 57* | 4 | 24* | 44*
O=C1c2ccccc2NC(c2ccc(F)cc2)N1Cc1ccco1 (configuration not stated) | 1 | 10 | 5 | i | 15* | -453 | 11 | 19*
COc1ccc(-c2cc(C(=O)OCC(=O)NC(C)(C)C)c3ccccc3n2)cc1 | . | -7 | . | . | . | . | . | .
COC(=O)c1ccc2c(CCO)c[nH]c2c1 | -4 | -4 | -6 | -461 | 16* | -352 | 7 | 12*
C[C@H]1CCC[C@@]2(O[C@@H](CCO)C[C@H](O)[C@H]2O)O1 | 4 | 0 | 7 | 1 | -1 | -1 | . | .
Cc1ccc(-c2cc(C(=O)O)c3ccccc3n2)s1 | 6 | -109 | 3 | i | 54* | i | 63* | 71*
CC1=CC2=C(C=O)C(=O)C(C)(O)C(O)C2=CO1 (configuration not stated) | -12 | 0 | -1 | -28 | 21* | -14 | 29* | 27*
COCCCNC(=O)CN1C(=O)C2CCCCN2C(=O)c2ccccc21 (configuration not stated) | -6 | . | 4 | -4 | 1 | -1 | . | .
COc1ccc2nc3cc(Cl)ccc3c(C#N)c2c1 | -3 | 1 | -11 | -72 | 0 | -48 | . | .
Cc1ccc(NC(=O)CCCSc2nc3ccccc3[nH]2)cc1 | -4 | 6 | 4 | 1 | 0 | 1 | . | .
COC(=O)[C@H]1C[C@]2(C(/C=C(\C)CCC=C(C)C)S(=O)(=O)c3ccccc3)c3ccccc3N[C@H]2N1 (some centres not stated) | 3 | . | 3 | 1 | . | -1 | . | .
O=C(N[C@H](C(=O)N1CCC[C@H]1C(=O)NC1CCCC1)c1ccccc1)c1ccc(Cl)c(Cl)c1 | -1 | . | 7 | -2 | 1 | 2 | . | .
CCOc1cc(C2C(C(=O)N3CCCCC3)=C(C)NC3=C2C(=O)CCC3)cc(Br)c1O (configuration not stated) | -3 | 0 | -3 | -181 | 15* | -119 | 8 | 15*
NC(=O)c1cc(-c2csc(NCCc3ccccc3)n2)ccc1O | -2 | -15 | 0 | -15 | -1 | -7 | . | .
O=C1c2ccccc2NC(c2cccs2)N1NS(=O)(=O)c1ccccc1 (configuration not stated) | -1 | -9 | 1 | -327 | 36* | -263 | 5 | 4.5*
COc1cc([N+](=O)[O-])ccc1NC(=O)CC1SC(=Nc2ccc(F)cc2)N(CCC2=CCCCC2)C1=O (configuration not stated) | 3 | -9 | -1 | 1 | 0 | 2 | . | .
